In ChEMBL document CHEMBL4359823, “Switching on the activity of 1,5-diaryl-pyrrole derivatives against drug-resistant ESKAPE bacteria: Structure-activity relationships and mode of action studies” (Eur J Med Chem, 2019):
Values after ≈ are worked out from the molar mass of the structure shown. Active and inactive are the calls of the source. No cut-off for these calls is given here.

Columns and labels:
Acinetobacter baumannii [1] = assay: Antibacterial activity against Acinetobacter baumannii AYE measured after overnight incubation by microbroth dilution method; type: functional
Procedure, shortened: (§1)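 Microbroth dilution MIC. Compound DMSO stocks were diluted in water as a 2-fold series. Overnight TSB cultures were back-diluted to OD 0.01 and mixed 1:1 with compound. Plates were incubated overnight at 37 °C. MIC was the lowest concentration without visible growth (<0.1 OD600), run in duplicate.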

[2] = Inhibition of Staphylococcus aureus DNA gyrase subunit A2B2 using relaxed pBR322 DNA as substrate measured after 30 mins in presence of ATP by ethidium bromide-based gel electrophoresis
Procedure, shortened: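 Supercoiling assay with S. aureus wild-type or S84L gyrase and relaxed pBR322, with or without varying compound, at 37 °C for 30 min. The reaction was stopped with STEB and extracted with chloroform:isoamyl alcohol (24:1). The aqueous phase was run on a 1% agarose gel and the supercoiled band quantified. IC50 came from at least three independent replicates.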

Enterococcus faecalis [3] = assay: Antibacterial activity against vancomycin resistant Enterococcus faecalis NCTC12204 measured after overnight incubation by microbroth dilution method; type: functional
Procedure, shortened: (§2)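 Microbroth dilution: DMSO stocks diluted in water, 2-fold series. Overnight TSB cultures back-diluted to OD 0.01 and mixed 1:1 with compound. Incubated overnight at 37 °C; MIC taken as lowest concentration without visible growth (<0.1 OD600). Run in duplicate; matching DMSO levels checked for effect on growth.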

Staphylococcus aureus [4] = assay: Antibacterial activity against methicillin sensitive Staphylococcus aureus NCTC 6571 measured after overnight incubation by microbroth dilution method; type: functional; procedure, shortened: as §2
Klebsiella pneumoniae [5] = assay: Antibacterial activity against Klebsiella pneumoniae M6 measured after overnight incubation in presence of polymyxin B nonapeptide by microbroth dilution method; type: functional
Pseudomonas aeruginosa [6] = assay: Antibacterial activity against Pseudomonas aeruginosa NCTC13437 measured after overnight incubation in presence of phenylalanine arginine beta-naphthylamide by microbroth dilution method; type: functional; procedure, shortened: as §1
Pseudomonas aeruginosa [7] = assay: Antibacterial activity against Pseudomonas aeruginosa PAO1 measured after overnight incubation in presence of phenylalanine arginine beta-naphthylamide by microbroth dilution method; type: functional; procedure, shortened: as §1
Escherichia coli [8] = assay: Antibacterial activity against Escherichia coli NCTC12923 measured after overnight incubation in presence of polymyxin B nonapeptide by microbroth dilution method; type: functional
Acinetobacter baumannii [9] = assay: Antibacterial activity against Acinetobacter baumannii ATCC 17978 measured after overnight incubation in presence of polymyxin B nonapeptide by microbroth dilution method; type: functional
Enterococcus faecalis [10] = assay: Antibacterial activity against vancomycin resistant Enterococcus faecalis NCTC12201 measured after overnight incubation by microbroth dilution method; type: functional; procedure, shortened: as §2
Pseudomonas aeruginosa [11] = assay: Antibacterial activity against Pseudomonas aeruginosa PAO1 measured after overnight incubation by microbroth dilution method; type: functional; procedure, shortened: as §1
Pseudomonas aeruginosa [12] = assay: Antibacterial activity against Pseudomonas aeruginosa PAO1 measured after overnight incubation in presence of polymyxin B nonapeptide by microbroth dilution method; type: functional
Staphylococcus aureus [13] = assay: Antibacterial activity against Staphylococcus aureus NCTC13616 assessed as generation of drug resistance at 2 times MIC measured after 48 hrs by agar-based microbroth dilution method; type: functional
Procedure, shortened: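 Agar method: exponentially growing bacteria, in known numbers, plated on agar with doubling compound concentrations at and above the MIC; incubated 48 hours. Colonies growing above the MIC were picked and re-tested by microbroth MIC for raised resistance. Resistance frequency reported at 2xMIC.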

Klebsiella pneumoniae [14] = assay: Antibacterial activity against Klebsiella pneumoniae M6 measured after overnight incubation in presence of phenylalanine arginine beta-naphthylamide by microbroth dilution method; type: functional; procedure, shortened: as §1
Escherichia coli [15] = assay: Antibacterial activity against Escherichia coli NCTC12923 measured after overnight incubation by microbroth dilution method; type: functional; procedure, shortened: as §1
Pseudomonas aeruginosa [16] = assay: Antibacterial activity against Pseudomonas aeruginosa NCTC13437 measured after overnight incubation in presence of polymyxin B nonapeptide by microbroth dilution method; type: functional
Enterococcus faecium = assay: Antibacterial activity against Enterococcus faecium NCTC12204 assessed as generation of drug resistance at 2 times MIC measured after 48 hrs by agar-based microbroth dilution method
Klebsiella pneumoniae [17] = assay: Antibacterial activity against Klebsiella pneumoniae NCTC13368 measured after overnight incubation in presence of polymyxin B nonapeptide by microbroth dilution method; type: functional
Acinetobacter baumannii [18] = assay: Antibacterial activity against Acinetobacter baumannii ATCC 17978 measured after overnight incubation by microbroth dilution method; type: functional; procedure, shortened: as §1
Enterococcus faecalis [19] = assay: Bacteriostatic activity against vancomycin resistant Enterococcus feacalis NCTC12204 at 4 times MIC measured at 0 to 24 hrs by time kill assay
Klebsiella pneumoniae [20] = assay: Antibacterial activity against Klebsiella pneumoniae M6 measured after overnight incubation by microbroth dilution method; type: functional; procedure, shortened: as §1
Escherichia coli [21] = assay: Antibacterial activity against Escherichia coli NCTC12923 measured after overnight incubation in presence of phenylalanine arginine beta-naphthylamide by microbroth dilution method; type: functional; procedure, shortened: as §1
DNA gyrase = DNA gyrase (Staphylococcus aureus, UniProt P0A0K8+P20831, S84L); assay: Inhibition of Staphylococcus aureus DNA gyrase S84L mutant; type: protein-complex assay
HEK293 = assay: Cytotoxicity again human HEK293 cells measured after 24 hrs by XTT assay; type: cell-based; details: HEK293, 24 h
Procedure, shortened: (§3)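 Cells were grown in EMEM with glutamine, 10% FBS and non-essential amino acids at 37 °C, 10% CO2. Seeding was 1 x 10^5 cells/mL (HEK293) or 4 x 10^4 cells/mL (HeLa), then 24 h adherence. Doubling compound dilutions were applied for 24 h. XTT/PMS was added for 4 h in the dark, with absorbance read at 450 nm. Untreated cells were the 100% control and water-treated cells the 0% control; IC50 was fitted.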

Klebsiella pneumoniae [22] = assay: Antibacterial activity against Klebsiella pneumoniae NCTC13368 measured after overnight incubation in presence of phenylalanine arginine beta-naphthylamide by microbroth dilution method; type: functional; procedure, shortened: as §1
HeLa = assay: Cytotoxicity again human HeLa cells measured after 24 hrs by XTT assay; type: cell-based; procedure, shortened: as §3
Enterococcus faecalis [23] = assay: Antibacterial activity against vancomycin sensitive Enterococcus faecalis NCTC775 measured after overnight incubation by microbroth dilution method; type: functional; procedure, shortened: as §2
Klebsiella pneumoniae [24] = assay: Antibacterial activity against Klebsiella pneumoniae NCTC13368 measured after overnight incubation by microbroth dilution method; type: functional; procedure, shortened: as §1
Acinetobacter baumannii [25] = assay: Antibacterial activity against Acinetobacter baumannii AYE measured after overnight incubation in presence of phenylalanine arginine beta-naphthylamide by microbroth dilution method; type: functional; procedure, shortened: as §1
Staphylococcus aureus [26] = assay: Antibacterial activity against methicillin resistant Staphylococcus aureus NCTC13277 measured after overnight incubation by microbroth dilution method; type: functional; procedure, shortened: as §2
Topoisomerase IV = Topoisomerase IV (Staphylococcus aureus, UniProt P0C1S7+P0C1U9); assay: Inhibition of Staphylococcus aureus topoisomerase-4 expressed in Escherichia coli assessed as relaxation of pBR322 substrate measured after 30 mins by agarose gel electrophoresis
Acinetobacter baumannii [27] = assay: Antibacterial activity against Acinetobacter baumannii AYE measured after overnight incubation in presence of polymyxin B nonapeptide by microbroth dilution method; type: functional
Staphylococcus aureus [28] = assay: Antibacterial activity against methicillin resistant Staphylococcus aureus NCTC13616 measured after overnight incubation by microbroth dilution method; type: functional; procedure, shortened: as §2
Staphylococcus aureus [29] = assay: Bacteriostatic activity against methicillin resistant Staphylococcus aureus NCTC13616 at 4 times MIC measured at 0 to 24 hrs by time kill assay
Pseudomonas aeruginosa [30] = assay: Antibacterial activity against Pseudomonas aeruginosa NCTC13437 measured after overnight incubation by microbroth dilution method; type: functional; procedure, shortened: as §1
Acinetobacter baumannii [31] = assay: Antibacterial activity against Acinetobacter baumannii ATCC 17978 measured after overnight incubation in presence of phenylalanine arginine beta-naphthylamide by microbroth dilution method; type: functional; procedure, shortened: as §1
Staphylococcus aureus [32] = assay: Bactericidal activity against methicillin resistant Staphylococcus aureus NCTC13616 at 4 times MIC measured at 0 to 24 hrs by time kill assay; type: functional, organism-based
Procedure, shortened: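 Overnight cultures back-diluted to OD 0.01 in glass universals, compound added at 4 x MIC, 37 °C with shaking at 200 rpm. Sampled at 0, 2, 4, 6 and 24 h; CFU/mL counted by Miles-Misra; untreated control included.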

SMILES	MIC (Acinetobacter baumannii [1]) [µg/mL]	IC50 [2] [µg/mL]	MIC (Enterococcus faecalis [3]) [µg/mL]	MIC (Staphylococcus aureus [4]) [µg/mL]	MIC (Klebsiella pneumoniae [5]) [µg/mL]	MIC (Pseudomonas aeruginosa [6]) [µg/mL]	MIC (Pseudomonas aeruginosa [7]) [µg/mL]	MIC (Escherichia coli [8]) [µg/mL]	MIC (Acinetobacter baumannii [9]) [µg/mL]	MIC (Enterococcus faecalis [10]) [µg/mL]	MIC (Pseudomonas aeruginosa [11]) [µg/mL]	MIC (Pseudomonas aeruginosa [12]) [µg/mL]	Activity (Staphylococcus aureus [13])	MIC (Escherichia coli [15]) [µg/mL]	Activity (Enterococcus faecium)	MIC (Acinetobacter baumannii [18]) [µg/mL]	MIC (Klebsiella pneumoniae [20]) [µg/mL]	MIC (Enterococcus faecalis [23]) [µg/mL]	MIC (Staphylococcus aureus [26]) [µg/mL]	MIC (Staphylococcus aureus [28]) [µg/mL]	further results
Cc1c(CNC2CCC(NC(=N)N)CC2)cc(-c2ccc(Cl)cc2)n1-c1ccc(Cl)cc1 (stereo not drawn)	64 to 128 (≈ 136 to 272 µM)	7.48	4 (≈ 8.5 µM)	2 (≈ 4.25 µM)	64	64	128	4	16	16 (≈ 34 µM)	128 (≈ 272 µM)	128	<7.6e-08	8 (≈ 17 µM)	<9.4e-08	16 (≈ 34 µM)	32 (≈ 68 µM)	8 (≈ 17 µM)	4 (≈ 8.5 µM)	2 to 4 (≈ 4.25 to 8.5 µM)	MIC (Klebsiella pneumoniae [14]): 64 µg/mL; MIC (Pseudomonas aeruginosa [16]): 16 µg/mL; MIC (Klebsiella pneumoniae [17]): 128 µg/mL; Activity (Enterococcus faecalis [19]): Active; MIC (Escherichia coli [21]): 8 µg/mL; IC50 (DNA gyrase): 15.4 µM; IC50 (HEK293): 11.7 to 18.9 µg/mL (≈ 24.8 to 40.2 µM); MIC (Klebsiella pneumoniae [22]): 128 µg/mL; IC50 (HeLa): 11.7 to 18.9 µg/mL (≈ 24.8 to 40.2 µM); MIC (Klebsiella pneumoniae [24]): 128 µg/mL (≈ 272 µM); MIC (Acinetobacter baumannii [25]): 64 µg/mL; IC50 (Topoisomerase IV): 61.2 µM; MIC (Acinetobacter baumannii [27]): 32 µg/mL; Activity (Staphylococcus aureus [29]): Active; MIC (Pseudomonas aeruginosa [30]): 16 µg/mL (≈ 34 µM); MIC (Acinetobacter baumannii [31]): 16 µg/mL
C[C@H]1COc2c(N3CCN(C)CC3)c(F)cc3c(=O)c(C(=O)O)cn1c23.C[C@H]1COc2c(N3CCN(C)CC3)c(F)cc3c(=O)c(C(=O)O)cn1c23.O [LEVOFLOXACIN]	–	8.71	0.5	0.12	–	–	–	–	–	1	–	–	1.87e-05	< 0.12	7.08e-06	0.12	0.12	1	8	8	IC50 (Topoisomerase IV): 9.85 µM
Cc1c(CNC2CCCCCC2)cc(-c2ccc(Cl)cc2)n1-c1ccc(C(C)C)cc1	> 128	15.49	2 (≈ 4.6 µM)	4 (≈ 9.19 µM)	> 128	> 128	128	2	2	2 (≈ 4.6 µM)	> 128	16	<7.6e-08	> 128	<9.4e-08	32 (≈ 73.6 µM)	> 128	2 (≈ 4.6 µM)	4 (≈ 9.19 µM)	4 (≈ 9.19 µM)	MIC (Klebsiella pneumoniae [14]): > 128 µg/mL; MIC (Pseudomonas aeruginosa [16]): 16 µg/mL; MIC (Klebsiella pneumoniae [17]): > 128 µg/mL; Activity (Enterococcus faecalis [19]): Active; MIC (Escherichia coli [21]): 8 µg/mL; IC50 (DNA gyrase): 43.7 µM; IC50 (HEK293): 1.95 to 2.83 µg/mL (≈ 4.48 to 6.5 µM); MIC (Klebsiella pneumoniae [22]): > 128 µg/mL; IC50 (HeLa): 1.95 to 2.83 µg/mL (≈ 4.48 to 6.5 µM); MIC (Klebsiella pneumoniae [24]): > 128 µg/mL; MIC (Acinetobacter baumannii [25]): 4 µg/mL; MIC (Acinetobacter baumannii [27]): 4 µg/mL; Activity (Staphylococcus aureus [29]): Active; MIC (Pseudomonas aeruginosa [30]): > 128 µg/mL; MIC (Acinetobacter baumannii [31]): 4 µg/mL
Cc1c(CNC2CCCCC2)cc(-c2ccc(C(C)C)cc2)n1-c1ccc(Cl)cc1	> 128	–	2 (≈ 4.75 µM)	4 (≈ 9.5 µM)	128	> 128	> 128	2	2	4 (≈ 9.5 µM)	> 128	8	<7.6e-08	> 128	<9.4e-08	32 (≈ 76 µM)	> 128	4 (≈ 9.5 µM)	4 (≈ 9.5 µM)	4 (≈ 9.5 µM)	MIC (Klebsiella pneumoniae [14]): > 128 µg/mL; MIC (Pseudomonas aeruginosa [16]): 32 µg/mL; MIC (Klebsiella pneumoniae [17]): > 128 µg/mL; Activity (Enterococcus faecalis [19]): Active; MIC (Escherichia coli [21]): 16 µg/mL; IC50 (DNA gyrase): 69.1 µM; IC50 (HEK293): 2.4 to 3 µg/mL (≈ 5.7 to 7.13 µM); Activity (Staphylococcus aureus [32]): Active; MIC (Klebsiella pneumoniae [22]): > 128 µg/mL; IC50 (HeLa): 2.4 to 3 µg/mL (≈ 5.7 to 7.13 µM); MIC (Klebsiella pneumoniae [24]): > 128 µg/mL; MIC (Acinetobacter baumannii [25]): 8 µg/mL; MIC (Acinetobacter baumannii [27]): 8 µg/mL; MIC (Pseudomonas aeruginosa [30]): > 128 µg/mL; MIC (Acinetobacter baumannii [31]): 8 µg/mL
